What was measured:
[1] = test system: Ecoil-tagged FcγRIIIa (V158); assay: SPR capture of Ecoil-tagged FcγRIIIa on Kcoil surfaces; format: binding; conditions: for FcγRIIIa capture rate: Ecoil-tagged FcγRIIIa 0.25 μg/mL, 10 μL/min, from 25 s test injection
Summary of the method: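 FcγRIIIa V158 was Ecoil-tagged, expressed transiently in CHO-3E7 and purified by metal affinity. Biacore T100 SPR used CM5 chips in HBS-EP at 25 °C. Kcoil surfaces were amine-coupled Cys-free, thiol-coupled Cys- or amine-coupled dimeric Cys-Kcoil. A short 25 s injection gave the capture rate, assumed constant, to set the injection time for a 20 RU capture. The test was repeated before each batch.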

Ecoil-EGF = assay: SPR capture of Ecoil-EGF on Kcoil surfaces; format: binding; conditions: 10 μL/min
Summary of the method: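 Biacore T100 SPR on CM5 dextran chips, HBS-EP running buffer, 25 °C, 10 Hz collection. A test injection gave the Ecoil-EGF capture rate (RU/s), used to capture about 10 RU. Ecoil-EGF was at 0.05 µg/mL on thiol-coupled Kcoil and 0.1 µg/mL on amine-coupled monomeric or dimeric Kcoil. Surfaces were regenerated with two 15 s pulses of 6 M guanidium-HCl.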

Ecoil peptide = assay: SPR Ecoil peptide interaction with grafted Kcoil peptide; format: binding; conditions: comparison of the three grafting strategies
[2] = Ecoil-EGF/hEGF capture on glass slides by ELISA; format: binding; conditions: 5 nM hEGF stock, mean ± SD, n = 3
EGFR phosphorylation = conditions: read-out: EC50 for EGFR phosphorylation in solution; cited from earlier work
[3] = target: cysteine-free azidohomoalanine-terminated Kcoil, AhaGG-(KVSALKE)5; assay: SPR
[4] = target: dimeric Kcoil–Kcoil peptide (oxidized Cys-Kcoil, linked by a disulfide bond); assay: SPR

AhaGG-(KVSALKE)5 [Cys-free Kcoil]
FcγRIIIa capture rate [1]: 0.06 RU/s | Ecoil-tagged FcγRIIIa capture (in words) ([1]; SPR, 20 RU target): furthest from the 20 RU target | Ecoil-EGF capture rate (Ecoil-EGF; Ecoil-EGF 0.1 μg/mL): 0.32 RU/s

CGG-(KVSALKE)5 [Cys-Kcoil]
bioavailability (in words) (Ecoil peptide): highest percentage of bioavailability | FcγRIIIa capture rate [1]: 0.57 RU/s | Ecoil-EGF capture rate (Ecoil-EGF; Ecoil-EGF 0.05 μg/mL): 1.32 RU/s

hEGF: Recombinant human EGF (hEGF, #236-EG)
density on amine surface after 2 h (non-specific adsorption) ([2]; amine surface): 0.50 ± 0.01 pmol/cm^2 | density on thiol surface after 2 h (non-specific adsorption) ([2]; thiol surface): 0.50 ± 0.01 pmol/cm^2 | EC50 (EGFR phosphorylation): 4 nM

Ac-EVSALEKEVSALEKEVSALEKEVSALEKEVSALEK-NH2 [Ecoil peptide [(EVSALEK)5]]
koff [3]: 0.000308 s⁻¹ | koff [4]: 0.000468 s⁻¹

Reference: PMC10413464 (ACS Omega, 2023)
